The values that follow come from ChEMBL document CHEMBL1147605, “Syntheses and biological evaluation of new fluoroquinolone antibacterials containing chiral oxiimino pyrrolidine” (Bioorg Med Chem Lett, 2004).

In assay [1] the test system is Staphylococcus aureus. Briefly: In vitro antibacterial activity against the Methicillin-Resistant Staphylococcus aureus (MRSA) 692 E. The assay is classed as functional. The method, boiled down:
(§1)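 MICs by agar dilution following National Committee for Clinical Laboratory Standards recommendations; all strains obtained from Hoechst.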

Assay [2] relates to Staphylococcus aureus. Briefly: In vitro antibacterial activity against the Methicillin-Resistant Staphylococcus aureus (MRSA) 690 E. The assay is classed as functional. The method, boiled down:
as §1

For assay [3], the system named is Staphylococcus aureus. Briefly: In vitro antibacterial activity against the Staphylococcus aureus SG511. The assay is classed as functional.
Assay [4] has as its system Pseudomonas aeruginosa. Briefly: In vitro antibacterial activity against the Ofloxacin Resistant Pseudomonas aeruginosa 279II. The assay is classed as functional. The gist of the method:
as §1

The test system of assay [5] is Staphylococcus aureus. Briefly: In vitro antibacterial activity against the Ofloxacin Resistant Staphylococcus aureus 303. The assay is classed as functional. The method, boiled down: as §1
For assay [6], the system named is Staphylococcus aureus. Briefly: In vitro antibacterial activity against the Ofloxacin Resistant Staphylococcus aureus 293. The assay is classed as functional. The gist of the method:
as §1

Another assay deals with Klebsiella. Briefly: In vitro antibacterial activity against the Ofloxacin Resistant Klebsiella species 30-92. The assay is classed as functional. The method, boiled down: as §1
The subject of assay [7] is Pseudomonas aeruginosa. Briefly: In vitro antibacterial activity against the Pseudomonas aeruginosa 1771M. The assay is classed as functional.
Assay [8] deals with Streptococcus pyogenes. Briefly: In vitro antibacterial activity against the Streptococcus pyogenes 308A. The assay is classed as functional.
In assay [9] the test system is Escherichia coli. Briefly: In vitro antibacterial activity against the Escherichia coli DC 2. The assay is classed as functional.
In assay [10] the test system is Staphylococcus aureus. Briefly: In vitro antibacterial activity against the Methicillin-Resistant Staphylococcus aureus (MRSA) 697 E. The assay is classed as functional. The gist of the method:
as §1

The test system of assay [11] is Escherichia coli. Briefly: In vitro antibacterial activity against the Escherichia coli 078. The assay is classed as functional.
Assay [12] has as its system Staphylococcus epidermidis. Briefly: In vitro antibacterial activity against the Ofloxacin Resistant Staphylococcus epidermidis 319. The assay is classed as functional. The method, boiled down: as §1
Assay [13] deals with Staphylococcus aureus. Briefly: In vitro antibacterial activity against the Methicillin-Resistant Staphylococcus aureus (MRSA) 707 E. The assay is classed as functional. The gist of the method:
as §1

For a further assay, the system named is Salmonella typhimurium. Briefly: In vitro antibacterial activity against the Salmonella Typhimurium. The assay is classed as functional, Salmonella enterica subsp. enterica serovar Typhimurium. The conditions noted are these: Salmonella enterica.
The subject of a further assay is Enterococcus sp. Briefly: In vitro antibacterial activity against the Ofloxacin Resistant Enterococcus knothe 101. The assay is classed as functional. The method, boiled down:
as §1

Assay [14] concerns Pseudomonas aeruginosa. Briefly: In vitro antibacterial activity against the Pseudomonas aeruginosa 1592E. The assay is classed as functional.
Assay [15] relates to Staphylococcus aureus. Briefly: In vitro antibacterial activity against the Methicillin-Resistant Staphylococcus aureus (MRSA) 705 E. The assay is classed as functional. The gist of the method:
as §1

The test system of assay [16] is Staphylococcus epidermidis. Briefly: In vitro antibacterial activity against the Ofloxacin Resistant Staphylococcus epidermidis 291. The assay is classed as functional. The gist of the method:
as §1

Assay [17] has as its system Staphylococcus aureus. Briefly: In vitro antibacterial activity against the Methicillin-Resistant Staphylococcus aureus (MRSA) 701 E. The assay is classed as functional. The gist of the method: as §1
The next assay relates to Enterobacter cloacae. Briefly: In vitro antibacterial activity against the Enterobacter cloacae 1321 E. The assay is classed as functional.
In assay [18] the test system is Streptococcus pyogenes. Briefly: In vitro antibacterial activity against the Streptococcus pyogenes 77A. The assay is classed as functional.
For assay [19], the system named is Staphylococcus aureus. Briefly: In vitro antibacterial activity against the Ofloxacin Resistant Staphylococcus aureus 179. The assay is classed as functional. The method, boiled down:
as §1

Assay [20] relates to Staphylococcus aureus. Briefly: In vitro antibacterial activity against the Staphylococcus aureus 285. The assay is classed as functional.

Structures are written as SMILES.

By MIC is commonly meant the least concentration at which growth counts as inhibited. Consider `CO/N=C1\CN(c2nc3c(cc2F)c(=O)c(C(=O)O)cn3C2CC2)C[C@@]1(C)CN.Cl`, for which the MIC in the assay with Staphylococcus aureus [1] is 0.025 µg/mL; against Staphylococcus aureus [2], 0.025 µg/mL; against Staphylococcus aureus [3], 0.049 µg/mL; against Pseudomonas aeruginosa [4], 6.25 µg/mL; in the assay on Staphylococcus aureus [5], 0.781 µg/mL; in the assay with Staphylococcus aureus [6], 1.56 µg/mL. For the same compound, the MIC in the assay with Klebsiella was 3.12 µg/mL; in the assay on Pseudomonas aeruginosa [7] it was 0.391 µg/mL; with Streptococcus pyogenes [8], 0.195 µg/mL; in the assay on Escherichia coli [9], 0.098 µg/mL; in the assay with Staphylococcus aureus [10] it was 0.025 µg/mL; against Escherichia coli [11] it was 0.025 µg/mL. Further, the MIC in [12] came out at 6.25 µg/mL; against Staphylococcus aureus [13] it was 0.013 µg/mL; against Salmonella typhimurium, 0.013 µg/mL; against Enterococcus sp. it was 0.391 µg/mL; with Pseudomonas aeruginosa [14] it was 0.781 µg/mL; against Staphylococcus aureus [15], 0.049 µg/mL. Also, the MIC in assay [16] was found to be 3.12 µg/mL; in the assay with Staphylococcus aureus [17] it was 0.049 µg/mL; against Enterobacter cloacae, 0.007 µg/mL; in the assay on Streptococcus pyogenes [18], 0.098 µg/mL; with Staphylococcus aureus [19] it was 1.56 µg/mL; in the assay with Staphylococcus aureus [20] it was 0.049 µg/mL.
For `CC1(CN)CN(c2nc3c(cc2F)c(=O)c(C(=O)O)cn3C2CC2)C/C1=N/OCc1ccccc1.Cl` (stereo unspecified), the MIC in the assay with Staphylococcus aureus [3] is less than 0.002 µg/mL; against Pseudomonas aeruginosa [7], 1.56 µg/mL; in the assay with Streptococcus pyogenes [8], 0.195 µg/mL; with Escherichia coli [9], 0.098 µg/mL; in the assay on Escherichia coli [11], 0.049 µg/mL; with Salmonella typhimurium it was 0.098 µg/mL. Moreover, the MIC in the assay with Pseudomonas aeruginosa [14] was 6.25 µg/mL; in the assay on Enterobacter cloacae it was 0.049 µg/mL; against Streptococcus pyogenes [18], 0.025 µg/mL; in the assay on Staphylococcus aureus [20], less than 0.002 µg/mL.
For the compound `CO/N=C1\CN(c2nc3c(cc2F)c(=O)c(C(=O)O)cn3C2CC2)CC1(C)CN.Cl` (stereo unspecified), the MIC is less than 0.002 µg/mL against Staphylococcus aureus [1]; 0.004 µg/mL against Staphylococcus aureus [2]; 0.004 µg/mL in the assay with Staphylococcus aureus [3]; 6.25 µg/mL in the assay on Pseudomonas aeruginosa [4]; 0.195 µg/mL in the assay on Staphylococcus aureus [5]; 0.195 µg/mL in the assay with Staphylococcus aureus [6]. Besides, the minimum inhibitory concentration (MIC) was 1.56 µg/mL in the assay on Klebsiella; 0.391 µg/mL against Pseudomonas aeruginosa [7]; 0.098 µg/mL against Streptococcus pyogenes [8]; 0.049 µg/mL against Escherichia coli [9]; 0.007 µg/mL in the assay on Staphylococcus aureus [10]; 0.004 µg/mL against Escherichia coli [11]. Moreover, the MIC in assay [12] is 0.391 µg/mL; against Staphylococcus aureus [13], less than 0.002 µg/mL; in the assay with Salmonella typhimurium it was 0.007 µg/mL; against Enterococcus sp., 0.098 µg/mL; in the assay on Pseudomonas aeruginosa [14], 0.781 µg/mL; with Staphylococcus aureus [15], 0.013 µg/mL. In addition, the MIC turned out to be 0.391 µg/mL in assay [16]; 0.007 µg/mL in the assay with Staphylococcus aureus [17]; 0.004 µg/mL against Enterobacter cloacae; 0.025 µg/mL in the assay with Streptococcus pyogenes [18]; 0.195 µg/mL against Staphylococcus aureus [19]; 0.007 µg/mL against Staphylococcus aureus [20].
As to `CO/N=C1\CN(c2c(F)c(N)c3c(=O)c(C(=O)O)cn(C4CC4)c3c2F)CC1(C)CN.Cl` (stereo unspecified), the MIC is less than 0.002 µg/mL in the assay with Staphylococcus aureus [3]; 6.25 µg/mL against Pseudomonas aeruginosa [4]; 0.025 µg/mL against Staphylococcus aureus [5]; 0.025 µg/mL in the assay on Staphylococcus aureus [6]; 0.781 µg/mL against Klebsiella; 0.195 µg/mL in the assay on Pseudomonas aeruginosa [7]. Moreover, the minimum inhibitory concentration (MIC) is 0.013 µg/mL against Streptococcus pyogenes [8]; 0.007 µg/mL against Escherichia coli [9]; less than 0.002 µg/mL against Escherichia coli [11]; 0.049 µg/mL in assay [12]; less than 0.002 µg/mL in the assay with Salmonella typhimurium; 0.025 µg/mL in the assay on Enterococcus sp.. Besides, the minimum inhibitory concentration (MIC) in the assay on Pseudomonas aeruginosa [14] was 0.391 µg/mL; in the assay on Staphylococcus aureus [15], 0.004 µg/mL; in assay [16], 0.025 µg/mL; against Enterobacter cloacae it was less than 0.002 µg/mL; against Streptococcus pyogenes [18], less than 0.002 µg/mL; with Staphylococcus aureus [19], 0.025 µg/mL.
In the case of `CO/N=C1\CN(c2c(F)cc3c(=O)c(C(=O)O)cn(C4CC4)c3c2Cl)CC1(C)CN.Cl` (stereo unspecified), the MIC against Staphylococcus aureus [3] was determined as 0.007 µg/mL; in the assay with Pseudomonas aeruginosa [7] it was 0.195 µg/mL; against Streptococcus pyogenes [8] it was 0.195 µg/mL; in the assay on Escherichia coli [9] it was 0.025 µg/mL; with Escherichia coli [11] it was 0.007 µg/mL; against Salmonella typhimurium it was 0.025 µg/mL. Besides, the MIC amounted to 0.781 µg/mL in the assay with Pseudomonas aeruginosa [14], 0.004 µg/mL in the assay with Enterobacter cloacae, 0.025 µg/mL in the assay with Streptococcus pyogenes [18] and 0.007 µg/mL against Staphylococcus aureus [20].
